# Experimental data of several laboratories.
# Target: Serine/threonine-protein kinase D2 (PRKD2, Homo sapiens, UniProt Q9BZL6)
# Residues used in one study (Q9BZL6 1-878): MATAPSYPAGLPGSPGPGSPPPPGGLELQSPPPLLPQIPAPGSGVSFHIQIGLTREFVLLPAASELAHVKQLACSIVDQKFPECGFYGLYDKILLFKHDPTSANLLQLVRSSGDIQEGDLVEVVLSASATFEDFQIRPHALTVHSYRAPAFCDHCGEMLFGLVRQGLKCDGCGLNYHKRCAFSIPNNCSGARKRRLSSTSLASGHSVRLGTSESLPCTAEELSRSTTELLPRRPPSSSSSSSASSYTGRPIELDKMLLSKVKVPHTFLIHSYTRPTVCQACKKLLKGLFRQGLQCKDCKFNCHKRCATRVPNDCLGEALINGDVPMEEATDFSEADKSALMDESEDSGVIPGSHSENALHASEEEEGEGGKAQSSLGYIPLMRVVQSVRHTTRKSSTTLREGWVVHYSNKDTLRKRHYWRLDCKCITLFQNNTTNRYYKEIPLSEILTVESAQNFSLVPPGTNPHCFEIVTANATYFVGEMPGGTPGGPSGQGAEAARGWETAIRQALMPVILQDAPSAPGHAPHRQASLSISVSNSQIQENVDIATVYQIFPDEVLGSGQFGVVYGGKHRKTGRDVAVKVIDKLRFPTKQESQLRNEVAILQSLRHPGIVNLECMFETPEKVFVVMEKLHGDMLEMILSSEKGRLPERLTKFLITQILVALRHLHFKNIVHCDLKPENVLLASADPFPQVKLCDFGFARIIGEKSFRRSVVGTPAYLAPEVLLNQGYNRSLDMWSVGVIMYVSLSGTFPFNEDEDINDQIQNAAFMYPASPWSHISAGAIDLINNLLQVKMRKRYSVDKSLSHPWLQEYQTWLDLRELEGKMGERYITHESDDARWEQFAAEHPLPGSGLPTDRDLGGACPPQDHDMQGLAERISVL
SMILES,read-out,action,technique,concentration,quantity,value
N#CCCc1ccc2c(c1)-c1[nH]c3ccc([N+](=O)[O-])cc3c1CC(=O)N2,cell-free assay,,,0.5 µM,remaining signal,94.2%
CCCOc1ccc(OC)c(F)c1C(=O)c1ccc(C(=O)N[C@@H]2CNC[C@H]2NC(=O)c2ccc3[nH]ncc3c2)cc1,enzyme activity,inhibitor,,10 µM,remaining activity,48%
CCN1CCC2(CC1)NC(=O)c1c(c3ccc(Cl)c(Cl)c3n1C)C2C#N (racemic),thermal stability,,DSF,10 µM,ΔTm,0.6 °C
Cn1cncc1C1=CN(c2ncnc3[nH]cnc23)CCS1,enzyme activity,inhibitor,radiometric,50 nM,inhibition,38.2%
CCOc1cc(-c2nncn2C)ccc1Nc1ncc2cc(C)nc(NCC(C)(C)C)c2n1,enzyme activity,inhibitor,FRET,1 µM,inhibition,< 15%
Cc1cc(NC(=O)c2cccc3cc(-c4cccc5[nH]nc(N)c45)ccc23)ccc1F,enzyme activity,inhibitor,,0.1 µM,activity vs control,91%
CO[C@H]1CC[C@H](CNc2ccc(S(=O)(=O)NC(=O)c3ccc(N4CCN(CC5=C(c6ccc(Cl)cc6)CC(C)(C)CC5)CC4)cc3Oc3cnc4[nH]ccc4c3)cc2[N+](=O)[O-])CC1,cell-free assay,,competition with immobilised ligand,1 µM,remaining binding,100%
CCCCNc1ncc2c(-c3ccc(F)cc3)nn(C[C@H]3CC[C@H](N)CC3)c2n1,target engagement in cells,inhibitor,chemoproteomics,20 mM,inhibition,28.3%
CC(C)(C)c1nc(-c2cccc(NS(=O)(=O)c3c(F)cccc3F)c2F)c(-c2ccnc(N)n2)s1,enzyme activity,inhibitor,radiometric,1 µM,remaining activity,30%
CN([C@@H]1CCc2c(CC(=O)O)c3ccccc3n2C1)S(=O)(=O)c1ccc(F)cc1,cell-free assay,,competition with immobilised ligand,1 µM,remaining binding,100%
N#CC1c2c([nH]c3c(Cl)c(Cl)ccc23)C(=O)NC12CCCCC2 (racemic),thermal stability,,DSF,10 µM,ΔTm,0.1 °C
CCN(CC)CCNC(=O)c1c(C)[nH]c(/C=C2\C(=O)Nc3ccc(F)cc32)c1C,enzyme activity,inhibitor,,10 µM,inhibition,88%
COc1cc2ncnc(Nc3ccc(Oc4ccccc4)cc3C)c2cc1OC,enzyme activity,inhibitor,,1 µM,inhibition,9%
Cc1ccc(C(=O)NCc2ccsc2)cc1C#Cc1cn(C(C)C)c2ncnc(N)c12,enzyme activity,inhibitor,,1 µM,activity vs control,71%
c1ccc(CNc2nc(N3CCOc4ccccc43)nc3c2CCCC3)cc1,target engagement in cells,inhibitor,chemoproteomics,20 mM,inhibition,-7.2%
Cn1cnc(Br)c1C1=CN(c2ncnc3[nH]cnc23)CCS1,enzyme activity,inhibitor,radiometric,2 µM,inhibition,95.6%
CC/C(=N\NC(=O)NCc1cccc(O)c1)c1ccc(O)c(C)c1O,enzyme activity,inhibitor,,0.1 µM,inhibition,-11.5%
CNC(=O)c1cc(Oc2ccc(NC(=O)Nc3ccc(Cl)c(C(F)(F)F)c3)cc2)ccn1,enzyme activity,inhibitor,,10 µM,inhibition,15%
Cn1c2c(c3ccc(Cl)c(Cl)c31)C(C#N)C1(CCCC1)NC2=O (stereo not shown),thermal stability,,DSF,10 µM,ΔTm,-0.1 °C
COc1cc(Cl)c(C(=O)N[C@@H](CN[C@H]2CC[C@@H](N)CC2)Cc2ccc(C#N)cc2)cc1-c1ccc(CN[C@H](C)c2ccc(C)cc2)o1,enzyme activity,inhibitor,,1 µM,remaining activity,109%
Cn1nc(C(F)(F)F)cc1-c1cnc(N2CCc3cc(S(=O)(=O)Nc4c(F)cc(Cl)cc4F)cc(N4CCCC4=O)c32)nc1,cell-free assay,,competition with immobilised ligand,1 µM,remaining binding,95%
COc1cc2c(N3CCN(C(=O)Nc4ccc(OC(C)C)cc4)CC3)ncnc2cc1OCCCN1CCCCC1,cell-free assay,,,0.5 µM,remaining signal,96.4%
Cn1nc(C(=O)NCc2ccc(C(=O)O)cc2)cc1-c1ccc2[nH]ccc2c1,cell-free assay,,competition with immobilised ligand,0.1 µM,remaining binding,100%
O=S1(=O)N=C(NCc2ccc(OC(F)(F)F)cc2)Nc2cc(Cl)ccc21,binding,,competition with immobilised ligand,10 µM,inhibition,> 90%
CCCS(=O)(=O)Nc1ccc(F)c(C(=O)c2c[nH]c3ncc(-c4ccc(Cl)cc4)cc23)c1F,enzyme activity,inhibitor,,1 µM,inhibition,< 10%
Cn1c2c(Cl)c(Cl)ccc2c2cc[nH]c(=O)c21,thermal stability,,DSF,10 µM,ΔTm,0.4 °C
CC(C)CC(=O)N1CCc2nc(-c3ccc(Br)cc3)nc(N(C)Cc3ccccc3)c2C1,cell-free assay,,competition with immobilised ligand,0.1 µM,remaining binding,100%
Cn1c2c(c3ccc(Cl)c(Cl)c31)C(C#N)C(C)(C)NC2=O (stereo not shown),thermal stability,,DSF,10 µM,ΔTm,0.2 °C
CNC(=O)Nc1ccc2c(c1)[C@@]1(CC2)OC(=O)N(CC(=O)N(Cc2ccc(F)cc2)[C@@H](C)C(F)(F)F)C1=O,cell-free assay,,competition with immobilised ligand,1 µM,remaining binding,100%
Cc1ccc(Nc2nccc(N(C)c3ccc4c(C)n(C)nc4c3)n2)cc1S(N)(=O)=O,enzyme activity,inhibitor,,10 µM,inhibition,15%
CC(=O)Nc1c(C(C)=O)c(=O)n(C)c2nc(-c3ccc(Cl)cc3Cl)c(-c3ccc(Cl)cc3)cc12,cell-free assay,,competition with immobilised ligand,1 µM,remaining binding,100%
Cc1sc(C(=O)NC2COC2)cc1-n1cc(NC(=O)Nc2c(F)cccc2Cl)cn1,enzyme activity,inhibitor,,10 µM,remaining activity,95.7%
C[C@@]1(Cc2ccc(C#N)cc2)C(=O)N(c2cc(Cl)cc(Cl)c2)c2ncc(C(=O)NC3(c4nc(C5CCC5)no4)CC3)n21,cell-free assay,,competition with immobilised ligand,1 µM,remaining binding,100%
CNc1cccc2cc(C(=O)Nc3ccc(C(=O)O)cc3)c(=O)[nH]c12,enzyme activity,inhibitor,,10 µM,inhibition,2.5%
